Measurements from the M2OR odorant receptor database.

Experiments:
Conditions in all cases: stereoisomer not certain
[1] = target: T1, UniProt Q8VGX8
T1 sequence (whole entry): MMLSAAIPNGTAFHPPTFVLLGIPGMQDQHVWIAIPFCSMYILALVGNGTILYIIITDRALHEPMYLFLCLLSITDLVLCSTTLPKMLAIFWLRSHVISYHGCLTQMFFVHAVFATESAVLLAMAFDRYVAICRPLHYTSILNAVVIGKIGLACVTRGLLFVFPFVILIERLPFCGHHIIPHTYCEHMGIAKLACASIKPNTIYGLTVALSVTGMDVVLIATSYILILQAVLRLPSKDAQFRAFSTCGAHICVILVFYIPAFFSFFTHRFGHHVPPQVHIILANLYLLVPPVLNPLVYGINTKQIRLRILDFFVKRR
Outline: (§1)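 Assay methods differ from source to source, frequently being transient luciferase assays in mammalian cell lines. For each receptor–molecule pair, the label responsive (active) applies when the original authors judged the measured signal statistically different from baseline, and non-responsive (inactive) applies otherwise.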

[2] = target: T2, UniProt Q8VGZ2
T2 sequence (whole entry): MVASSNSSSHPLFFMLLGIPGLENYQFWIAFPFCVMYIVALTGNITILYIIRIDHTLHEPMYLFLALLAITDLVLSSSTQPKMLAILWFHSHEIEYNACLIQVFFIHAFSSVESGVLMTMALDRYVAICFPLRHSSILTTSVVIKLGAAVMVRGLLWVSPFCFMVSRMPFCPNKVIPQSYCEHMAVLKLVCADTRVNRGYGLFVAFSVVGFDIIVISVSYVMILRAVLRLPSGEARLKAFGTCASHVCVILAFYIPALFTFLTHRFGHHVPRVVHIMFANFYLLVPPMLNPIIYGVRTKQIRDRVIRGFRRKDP
Outline: as §1

[3] = target: T3, UniProt Q8VGZ7
T3 sequence (whole entry): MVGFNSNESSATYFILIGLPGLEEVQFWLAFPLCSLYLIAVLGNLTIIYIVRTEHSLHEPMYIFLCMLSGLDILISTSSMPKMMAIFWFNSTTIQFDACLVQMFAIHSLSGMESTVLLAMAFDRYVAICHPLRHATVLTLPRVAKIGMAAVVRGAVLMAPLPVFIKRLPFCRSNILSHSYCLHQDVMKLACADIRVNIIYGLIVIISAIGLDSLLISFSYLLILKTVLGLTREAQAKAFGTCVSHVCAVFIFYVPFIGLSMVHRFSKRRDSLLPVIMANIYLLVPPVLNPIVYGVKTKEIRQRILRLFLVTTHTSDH
Outline: as §1

[4] = target: T4, UniProt Q8VH16
T4 sequence (whole entry): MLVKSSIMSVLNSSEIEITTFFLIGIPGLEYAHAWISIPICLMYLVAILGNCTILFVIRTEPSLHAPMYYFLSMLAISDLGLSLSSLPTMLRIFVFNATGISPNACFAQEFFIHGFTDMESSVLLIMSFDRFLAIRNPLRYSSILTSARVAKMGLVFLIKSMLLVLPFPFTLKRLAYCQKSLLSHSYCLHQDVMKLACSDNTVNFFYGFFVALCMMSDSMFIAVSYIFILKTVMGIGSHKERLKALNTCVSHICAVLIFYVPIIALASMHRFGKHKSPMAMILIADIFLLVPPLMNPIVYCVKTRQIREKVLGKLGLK
Outline: as §1

[5] = target: T5, UniProt Q8VH18
T5 sequence (whole entry): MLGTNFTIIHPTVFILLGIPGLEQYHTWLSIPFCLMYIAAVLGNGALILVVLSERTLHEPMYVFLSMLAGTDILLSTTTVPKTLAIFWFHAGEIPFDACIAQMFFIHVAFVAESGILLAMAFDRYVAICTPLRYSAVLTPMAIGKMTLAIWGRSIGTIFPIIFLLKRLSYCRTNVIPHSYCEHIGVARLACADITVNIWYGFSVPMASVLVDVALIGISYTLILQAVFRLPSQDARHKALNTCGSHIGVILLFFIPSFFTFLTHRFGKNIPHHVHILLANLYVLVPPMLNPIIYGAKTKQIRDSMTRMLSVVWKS
Outline: as §1

[6] = target: T6, UniProt Q8VH20
T6 sequence (whole entry): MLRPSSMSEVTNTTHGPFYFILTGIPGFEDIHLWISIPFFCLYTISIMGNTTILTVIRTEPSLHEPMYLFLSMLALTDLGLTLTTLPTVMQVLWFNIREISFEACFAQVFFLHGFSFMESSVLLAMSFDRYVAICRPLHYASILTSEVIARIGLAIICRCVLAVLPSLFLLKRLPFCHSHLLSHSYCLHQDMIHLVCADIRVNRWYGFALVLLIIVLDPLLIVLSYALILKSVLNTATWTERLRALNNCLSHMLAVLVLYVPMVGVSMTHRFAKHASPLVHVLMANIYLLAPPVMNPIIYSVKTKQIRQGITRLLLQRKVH
Outline: as §1

[7] = target: T7, UniProt Q8VH21
T7 sequence (whole entry): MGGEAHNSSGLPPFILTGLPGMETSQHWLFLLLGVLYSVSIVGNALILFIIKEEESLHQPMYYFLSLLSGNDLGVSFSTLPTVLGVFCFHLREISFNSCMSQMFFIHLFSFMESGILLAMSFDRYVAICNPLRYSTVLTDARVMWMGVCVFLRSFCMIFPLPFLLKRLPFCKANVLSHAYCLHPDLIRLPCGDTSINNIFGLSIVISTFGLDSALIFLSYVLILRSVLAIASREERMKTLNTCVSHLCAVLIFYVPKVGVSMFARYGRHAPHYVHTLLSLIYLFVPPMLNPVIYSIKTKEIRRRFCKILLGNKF
Outline: as §1

[8] = target: T8, UniProt Q924H8
T8 sequence (whole entry): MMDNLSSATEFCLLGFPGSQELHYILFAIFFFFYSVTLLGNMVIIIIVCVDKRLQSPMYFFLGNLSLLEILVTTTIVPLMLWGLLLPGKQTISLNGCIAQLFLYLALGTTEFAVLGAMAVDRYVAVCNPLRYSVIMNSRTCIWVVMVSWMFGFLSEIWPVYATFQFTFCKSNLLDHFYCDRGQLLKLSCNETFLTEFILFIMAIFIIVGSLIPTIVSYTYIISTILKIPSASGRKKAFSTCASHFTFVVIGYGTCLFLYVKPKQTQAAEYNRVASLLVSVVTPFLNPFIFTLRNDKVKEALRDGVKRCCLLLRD
Outline: as §1

[9] = target: T9, UniProt Q924X8
T9 sequence (whole entry): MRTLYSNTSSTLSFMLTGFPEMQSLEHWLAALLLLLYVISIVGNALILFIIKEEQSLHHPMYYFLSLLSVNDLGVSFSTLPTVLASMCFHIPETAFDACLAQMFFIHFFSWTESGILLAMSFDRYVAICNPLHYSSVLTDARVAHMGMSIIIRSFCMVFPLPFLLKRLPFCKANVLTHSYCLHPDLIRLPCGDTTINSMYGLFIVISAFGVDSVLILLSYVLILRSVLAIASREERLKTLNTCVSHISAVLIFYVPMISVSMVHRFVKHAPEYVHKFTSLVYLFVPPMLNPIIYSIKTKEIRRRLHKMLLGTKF
Outline: as §1

[10] = target: T10, UniProt Q99NH4
T10 sequence (whole entry): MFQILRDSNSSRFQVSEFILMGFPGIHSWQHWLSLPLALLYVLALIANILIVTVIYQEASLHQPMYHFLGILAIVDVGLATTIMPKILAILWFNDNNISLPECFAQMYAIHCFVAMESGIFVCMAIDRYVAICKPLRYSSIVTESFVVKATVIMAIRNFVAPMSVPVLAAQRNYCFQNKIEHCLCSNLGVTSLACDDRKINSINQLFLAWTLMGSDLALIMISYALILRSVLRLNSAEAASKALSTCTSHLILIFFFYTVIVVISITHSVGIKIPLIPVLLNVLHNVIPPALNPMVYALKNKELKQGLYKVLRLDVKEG
Outline: as §1

[11] = target: T11, UniProt Q9WU94
T11 sequence (whole entry): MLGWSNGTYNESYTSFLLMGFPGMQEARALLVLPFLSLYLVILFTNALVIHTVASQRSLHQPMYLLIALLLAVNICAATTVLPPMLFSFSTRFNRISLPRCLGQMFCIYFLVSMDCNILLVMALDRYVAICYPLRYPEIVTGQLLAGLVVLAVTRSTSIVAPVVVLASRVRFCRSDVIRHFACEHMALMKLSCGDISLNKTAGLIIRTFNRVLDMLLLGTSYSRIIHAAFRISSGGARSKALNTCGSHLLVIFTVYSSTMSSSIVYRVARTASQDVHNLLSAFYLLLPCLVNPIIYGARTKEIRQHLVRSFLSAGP
Outline: as §1

[12] = target: T12, UniProt Q9WVD7
T12 sequence (whole entry): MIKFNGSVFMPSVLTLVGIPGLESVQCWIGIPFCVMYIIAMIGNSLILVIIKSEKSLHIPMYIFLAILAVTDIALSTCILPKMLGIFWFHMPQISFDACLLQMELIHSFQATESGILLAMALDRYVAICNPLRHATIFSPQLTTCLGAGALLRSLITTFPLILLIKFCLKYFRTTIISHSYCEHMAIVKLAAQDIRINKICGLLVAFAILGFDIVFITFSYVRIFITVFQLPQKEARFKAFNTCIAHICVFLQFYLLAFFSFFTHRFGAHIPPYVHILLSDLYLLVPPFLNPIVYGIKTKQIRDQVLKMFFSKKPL
Outline: as §1

[13] = target: T13, UniProt Q8VGY6
T13 sequence (whole entry): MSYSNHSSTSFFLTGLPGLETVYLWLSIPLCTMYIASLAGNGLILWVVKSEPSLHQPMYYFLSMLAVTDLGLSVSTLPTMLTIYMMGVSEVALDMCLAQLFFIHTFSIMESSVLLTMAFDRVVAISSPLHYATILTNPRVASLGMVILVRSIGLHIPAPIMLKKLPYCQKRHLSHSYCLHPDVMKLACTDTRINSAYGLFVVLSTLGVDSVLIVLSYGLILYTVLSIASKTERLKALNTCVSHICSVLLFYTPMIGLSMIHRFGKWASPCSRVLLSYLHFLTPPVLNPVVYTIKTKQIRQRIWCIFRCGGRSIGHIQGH
Outline: as §1

[14] = target: T14, UniProt Q8VH10
T14 sequence (whole entry): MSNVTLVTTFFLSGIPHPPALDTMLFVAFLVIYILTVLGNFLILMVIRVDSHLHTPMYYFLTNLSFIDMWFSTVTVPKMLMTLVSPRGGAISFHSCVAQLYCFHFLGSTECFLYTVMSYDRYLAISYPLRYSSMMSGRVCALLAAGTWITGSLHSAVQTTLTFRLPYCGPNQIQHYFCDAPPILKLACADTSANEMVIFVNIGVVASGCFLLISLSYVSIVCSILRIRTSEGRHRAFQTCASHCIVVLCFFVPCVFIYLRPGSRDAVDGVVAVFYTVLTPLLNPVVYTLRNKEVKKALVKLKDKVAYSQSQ
Outline: as §1

[15] = target: T15, UniProt Q9EPN9
T15 sequence (whole entry): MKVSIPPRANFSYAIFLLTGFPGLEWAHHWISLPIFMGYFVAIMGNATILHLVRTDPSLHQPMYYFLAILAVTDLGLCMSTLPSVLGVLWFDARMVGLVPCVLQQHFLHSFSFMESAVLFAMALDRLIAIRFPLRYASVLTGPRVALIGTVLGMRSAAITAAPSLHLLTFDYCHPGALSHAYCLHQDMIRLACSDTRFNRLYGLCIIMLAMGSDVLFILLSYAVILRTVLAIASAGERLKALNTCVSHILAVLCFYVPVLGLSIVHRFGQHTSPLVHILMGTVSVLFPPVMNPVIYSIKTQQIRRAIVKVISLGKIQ
Outline: as §1

[16] = target: UniProt Q9R0K2
Outline: as §1

[17] = target: T16, UniProt Q9WU86
T16 sequence (whole entry): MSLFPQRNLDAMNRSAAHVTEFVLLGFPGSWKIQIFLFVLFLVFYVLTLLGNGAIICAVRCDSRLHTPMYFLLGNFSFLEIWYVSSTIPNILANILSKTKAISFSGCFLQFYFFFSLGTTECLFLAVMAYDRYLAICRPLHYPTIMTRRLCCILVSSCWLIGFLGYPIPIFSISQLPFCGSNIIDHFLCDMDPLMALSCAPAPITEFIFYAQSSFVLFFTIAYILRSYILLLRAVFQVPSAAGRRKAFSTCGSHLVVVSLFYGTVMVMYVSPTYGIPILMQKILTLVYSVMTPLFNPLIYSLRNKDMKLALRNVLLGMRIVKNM
Outline: as §1

Measured: odorant receptor agonist call

UniProt Q9R0K2, sequence (Q9R0K2 as listed by the source): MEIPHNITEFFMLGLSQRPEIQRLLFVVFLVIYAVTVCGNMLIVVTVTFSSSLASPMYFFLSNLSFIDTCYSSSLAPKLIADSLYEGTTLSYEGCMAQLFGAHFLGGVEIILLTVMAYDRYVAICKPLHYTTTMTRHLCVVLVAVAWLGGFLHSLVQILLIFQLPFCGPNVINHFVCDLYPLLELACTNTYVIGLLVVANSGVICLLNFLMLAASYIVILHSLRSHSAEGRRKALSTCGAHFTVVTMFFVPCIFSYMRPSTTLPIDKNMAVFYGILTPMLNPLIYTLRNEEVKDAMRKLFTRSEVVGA

O=C(O)CCCCCBr
active: [1] | [6] | [9] | [12]
not listed: [13] | [14] | [15] | [16] | [17]
inactive: all other assays above

CCC=CCCCCC=O
active: [6]
inactive: [2] | [3] | [4] | [7] | [8]

CCCCCCC(C=O)=Cc1ccccc1
inactive: [2] | [3] | [4] | [6] | [7]

CCCC(C)=O
not listed: [4] | [7] | [8] | [9] | [10] | [12]
inactive: all other assays above

CCCCCO
not listed: [4] | [7] | [8]
inactive: all other assays above

CCCCCCC(=O)[O-].[H+]
active: [1] | [2] | [5] | [6] | [12]
not listed: [4] | [7] | [8] | [10]
inactive: all other assays above
